ChEMBL document CHEMBL1687847, “Three residues in HIV-1 matrix contribute to protease inhibitor susceptibility and replication capacity” (2011)
Calls of active or inactive are those of the source. No cut-off for these calls is given here.

Experiments:
[1] = tested on: Human immunodeficiency virus 1; assay: Antiviral activity against HIV1 harboring wild type 8.9NSX with gag T81A mutant infected in HEK293T cells assessed as inhibition of viral replication after 48 hrs by luciferase assay; assay type: functional, organism-based; conditions: HEK-293T
In short: (§1)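 Resistance vectors were made by cotransfecting HEK293T cells with a p8.9NSX-derived gag-pol vector carrying the matrix/protease variant, a VSV-G plasmid and a firefly luciferase plasmid. At 16 h, producer cells were reseeded in graded PI concentrations, and vectors were harvested 24 h later to infect fresh HEK293T cells. Luciferase was read 48 h postinfection relative to no-drug controls. EC50 came from linear regression, expressed as fold change versus WT subtype B p8.9NSX, mean of ≥2 experiments.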

[2] = tested on: Human immunodeficiency virus 1; assay: Antiviral activity against 8gpNS with amino acid 116 insertion removed HIV1 infected in HEK293T cells assessed as inhibition of viral replication after 48 hrs by luciferase assay; assay type: functional, organism-based; conditions: HEK-293T; in short: as §1
[3] = tested on: Human immunodeficiency virus 1; assay: Antiviral activity against HIV1 harboring wild type 8.9NSX with mutant amino acid 116 insertion infected in HEK293T cells assessed as inhibition of viral replication after 48 hrs by luciferase assay; assay type: functional, organism-based; conditions: HEK-293T; in short: as §1
[4] = tested on: Human immunodeficiency virus 1; assay: Antiviral activity against HIV1 harboring mutant protease with matrix K76R mutant infected in HEK293T cells assessed as inhibition of viral replication after 48 hrs by luciferase assay; assay type: functional, organism-based; conditions: HEK-293T; in short: as §1
[5] = tested on: Human immunodeficiency virus 1; assay: Antiviral activity against HIV1 harboring mutant protease with matrix Y79F mutant infected in HEK293T cells assessed as inhibition of viral replication after 48 hrs by luciferase assay; assay type: functional, organism-based; conditions: HEK-293T; in short: as §1
[6] = tested on: Human immunodeficiency virus 1; assay: Antiviral activity against HIV1 harboring mutant protease with matrix A81T mutant infected in HEK293T cells assessed as inhibition of viral replication after 48 hrs by luciferase assay; assay type: functional, organism-based; conditions: HEK-293T; in short: as §1
[7] = tested on: Human immunodeficiency virus 1; assay: Ratio of EC50 for HIV1 harboring HIV1 harboring wild type 8.9NSX with gag […] and T81A mutant to EC50 for wild type HIV1; assay type: functional; in short: as §1

SMILES | inhibition [1] | inhibition [2] | inhibition [3] | inhibition [4] | inhibition [5] | inhibition [6] | Ratio EC50 [7]
COC(=O)N[C@H](C(=O)N[C@@H](Cc1ccccc1)[C@@H](O)CN(Cc1ccc(-c2ccccn2)cc1)NC(=O)[C@@H](NC(=O)OC)C(C)(C)C)C(C)(C)C | inactive | inactive | inactive | inactive | inactive | inactive | 
CC(C)CN(C[C@@H](O)[C@H](Cc1ccccc1)NC(=O)O[C@H]1CCOC1)S(=O)(=O)c1ccc(N)cc1 [AMPRENAVIR] | inactive | inactive | inactive | inactive | inactive | inactive | 3
CC(C)CN(C[C@@H](O)[C@H](Cc1ccccc1)NC(=O)O[C@H]1CO[C@H]2OCC[C@H]21)S(=O)(=O)c1ccc(N)cc1 [DARUNAVIR] |  | inactive | inactive |  |  |  | 3
CC(C)(C)NC(=O)[C@@H]1CN(Cc2cccnc2)CCN1C[C@@H](O)C[C@@H](Cc1ccccc1)C(=O)N[C@H]1c2ccccc2C[C@H]1O.O [INDINAVIR] |  | inactive | inactive | inactive | inactive | inactive | 3
Cc1cccc(C)c1OCC(=O)N[C@@H](Cc1ccccc1)[C@@H](O)C[C@H](Cc1ccccc1)NC(=O)[C@H](C(C)C)N1CCCNC1=O [LOPINAVIR] |  | inactive | inactive | inactive | inactive | inactive | 3
Cc1c(O)cccc1C(=O)N[C@@H](CSc1ccccc1)[C@H](O)CN1C[C@H]2CCCC[C@H]2C[C@H]1C(=O)NC(C)(C)C [NELFINAVIR] | inactive | inactive | inactive | inactive | inactive | inactive | 3
CC(C)(C)NC(=O)[C@@H]1C[C@@H]2CCCC[C@@H]2CN1C[C@@H](O)[C@H](Cc1ccccc1)NC(=O)[C@H](CC(N)=O)NC(=O)c1ccc2ccccc2n1 [SAQUINAVIR] |  | inactive | inactive |  |  |  | 3
CCC[C@@]1(CCc2ccccc2)CC(O)=C([C@H](CC)c2cccc(NS(=O)(=O)c3ccc(C(F)(F)F)cn3)c2)C(=O)O1 [TIPRANAVIR] |  | inactive | inactive |  |  |  | 3
